Screening results (PubChem BioAssay)
Insulin prom act = TRM-6 insulin promoter activation; TRM-6 cells, insulin promoter eGFP reporter, imaging; plate-scaled: unstimulated 0, stimulated control 100; activation, % at 2 µM; 0.81% of 130,000 active;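 active means activation at 2 µM above a set limit, confirmed on inspection of the cell images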;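 further: share of cells whose green reporter signal exceeds an intensity cutoff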
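System: human fetal islet-derived TRM-6 cells with tamoxifen-inducible insulin promoter–eGFP reporter; input: seeding density of 1,000 cells per well; buffer or medium: Low-glucose (5.5 mM) medium with tamoxifen; incubation: compound exposure 48 h, 37 °C; measured by: high-content imaging of fixed cells with Hoechst nuclear stain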
The depositor's hits bear a star; + = active, no number; [ ] = another dose, or the depositor's remark. The sample as a whole holds a higher share of hits than the screen did.

SMILES | Insulin prom act
CCOCCCNC(=O)Cn1cnc2sc(C)c(S(=O)(=O)N3CCN(c4ncccn4)CC3)c2c1=O | -9
COc1ccccc1OCCSc1nnc(C)n1-c1ccccc1 | 83*
CCN1CCN(c2nc(Nc3cccc(C)c3)nc(N)c2[N+](=O)[O-])CC1 | 8
O=C(O)C1C2C=CC(C2)C1C(=O)Nc1cccc(F)c1 (stereo not drawn) | -5
O=S(=O)(c1ccc(Br)s1)N1CCN(c2ccccc2)CC1 | 575*
O=C(c1cccn2c(=O)c3ccccc3nc12)N1CCN(Cc2ccc3c(c2)OCO3)CC1 | 7
O=C(N/N=C/C1CC2CCC1C2)c1ccc2c(c1)OCO2 (stereo not drawn) | 0
COc1cc(/C=C(\C#N)c2ccccn2)ccc1OCC(=O)Nc1cccc(C(F)(F)F)c1 | 280*
CCCc1cc(NCc2ccccn2)n2c(nc3ccccc32)c1C#N | 0
Cc1nc(N2CCN(S(=O)(=O)c3ccccc3)CC2)c2c3c(sc2n1)CC(C)CC3 (stereo not drawn) | 0
CCC(C)(C)NC(=O)C(c1ccco1)N(C(=O)Cn1nnc2ccccc21)c1ccc2c(c1)OCO2 (stereo not drawn) | 83*
O=C(NC1CCCCC1)n1c(=O)oc2ccccc21 | -3
Cc1nnsc1NC(=O)OCC(C)(C)C | 3
O=C(/C=C/c1cccc([N+](=O)[O-])c1)NCCN1CCOCC1 | 7
CC(C)c1ccc(-c2c(C#N)c(N)nc3c2CCCCC3)cc1 | -7
Cn1c(N=NC(=O)c2ccccc2)c(O)c2ccccc21 | -4
COc1cccc(/C=N/NC(=O)CN2CC(c3ccccc3)CC2=O)c1O (stereo not drawn) | -8
CCOC(=O)CC1C(=O)NCCN1Cc1ccc(OC)c(OC)c1 (stereo not drawn) | 154
CCOC(=O)NC(=O)C(=CNc1ccc(C)cc1)C(=O)NC(=O)OCC | 8
Cc1cc(C(=O)C(=O)O)c(C)n1-c1ccc(Cl)c(Cl)c1 | -5
Cc1nn(CC(=O)O)c(=O)c2ccccc12 | -9
Clc1cc(Br)ccc1OCCCNCc1ccccc1 | 0
COc1ccc(NS(=O)(=O)c2cc(N/C(=N\S(=O)(=O)c3ccccc3)c3ccc(F)cc3)ccc2Cl)cc1 | 76*
O=C(C1CCCO1)N1CCN(S(=O)(=O)c2cccc3nsnc23)CC1 (stereo not drawn) | -4
Cc1ccc(N2C(=O)CN(Cc3sccc3C)C2=S)cc1C | -3
SMILES | Insulin prom act
COC(=O)CSc1nnc(-c2ccccc2OC)n1-c1ccc(C)cc1 | 9
COc1ccc([N+](=O)[O-])cc1NC(=O)CC(c1ccccc1)c1ccccc1 | 193
CCCN(CCC)S(=O)(=O)c1ccc(C(=O)NCc2n[nH]c(=S)n2-c2ccc(Cl)c(Cl)c2)cc1 | 0
CCC(CO)n1c(=S)[nH]c2cc(OC)c(OC)cc2c1=O (stereo not drawn) | -7
CCOC(=O)C(=O)c1c(-c2ccccc2)nc2ccccn12 | 450*
O=C(C[n+]1cccc(CNC(=O)c2ccc(OC(F)F)cc2)c1)c1ccccc1 | 341*
O=C(CCCn1c(=O)[nH]c2cc(Cl)ccc2c1=O)NCCCN1CCCC1 | -8
COc1ccc(N(CC(=O)NCCSCc2c(F)cccc2Cl)S(C)(=O)=O)cc1OC | 7
S=C(NCCCn1ccnc1)NC1CCCCC1 | -3
COCCCNC(=S)NNC(=O)c1cccnc1 | -4
Cc1nnc(SCC(=O)c2ccc(Cl)cc2)s1 | -71
O=C(Nc1nccc(-c2cccs2)n1)c1ccccc1Cl | -3
O=C(COC(=O)CCSc1ccccc1)NCc1ccc(F)cc1 | 0
COc1ccc(OC)c(NC(=O)CSc2nnc(CNC(=O)COc3ccc(Cl)cc3)o2)c1 | 129*
CCOc1ccccc1NC(=S)N1CCN(c2nc(-c3cccc(OC)c3)cs2)CC1 | 0
O=C1N(Cc2cccc(Cl)c2)C[C@@H]2C[C@@H](c3ccco3)N3CCC[C@@]123 | 683*
Cc1cccc(-c2nsc(SCC(=O)Nc3nccs3)n2)c1 | 121*
CC(C)N(C(=O)CSc1nnc(Cc2csc(Nc3ccccc3)n2)o1)C(C)C | 0
CNC(=O)CSc1nnnn1-c1cc(C)ccc1C | 0
O=C(c1cnccn1)N(c1ccccc1)C1(C(=O)NC2CCCC2)CCCCC1 | 100*
Cc1cc(C)nc(SCC(=O)Nc2ccc(N3CCOCC3)cc2)n1 | -10
CCNc1nc(N)nc(-c2cc(Cl)ccc2O)n1 | -62
CN(CCO)c1c2c(nc3cc(-c4cccc(F)c4)nn13)CCCC2 | 95*
CCOc1ccc(Cl)cc1CSc1ncn[nH]1 | 0
Cc1nccn1-c1cc(C(C)(C)C)nc2c(-c3ccccc3)cnn12 | -4
SMILES | Insulin prom act
O=C(Cc1ccc(F)cc1)NCC1CCCO1 (stereo not drawn) | 7
O=C(CCc1nc2ccccc2c(=O)[nH]1)N1CCN(c2ccc(F)cc2)CC1 | 0
O=S(=O)(c1cccc(S(=O)(=O)N2CCC(N3CCCCC3)CC2)c1)N1CCOCC1 | 631*
N#Cc1c(N2CCN(C(=O)c3ccccc3)CC2)nc(-c2ccccc2)c2c1CCCC2 | 79*
COc1ccccc1NS(=O)(=O)/C=C/c1ccccc1 | 0
Brc1ccc(CSc2nnc(-c3ccccn3)n2Cc2ccco2)cc1 | 0
Cc1ccc(NC(=O)c2cc(NC(=O)c3ccccc3C(=O)O)ccc2N2CCCCC2)cc1 | 6
CCCCn1nnnc1SCC(=O)NCc1ccccc1 | 267
N#C/C(=C\c1ccc(N2CCOCC2)o1)c1nc2ccccc2[nH]1 | 142*
O=C(O)c1cc(/C=N\O)ccc1OCc1ccccc1 | 2
COC(=O)C1C(=O)NCC1c1ccccc1 (stereo not drawn) | 243
CSc1nc2sc3c(c2c(=O)[nH]1)CCC3 | 0
CCOC(=O)CC(C)(C)/C(C)=N/Nc1ccc([N+](=O)[O-])cc1[N+](=O)[O-] | 0
CCOC(=O)/C(C#N)=C\c1cc(C)n(-c2ccccc2)c1C | 0
Cc1nnc(SCCN2CCOCC2)c2nn(-c3ccccc3F)c(C)c12 | 8
CCC1(CC)C(=O)NC(=O)NC1=Nc1cccc(OC)c1 | 168*
CC(C)c1cc(NC(=O)CCl)on1 | 127
COCC(C)NC(=O)Cc1ccc(F)cc1 (stereo not drawn) | -64
Cc1ccc(C)c(NC2=C(Cl)C(=O)OC2OC(C)C)c1 (stereo not drawn) | -7
CC(C)CC(c1nnnn1CCc1ccccc1)N1CCC(C(N)=O)CC1 (stereo not drawn) | -100
COc1ccc(N(C(C)=O)S(=O)(=O)c2cccs2)cc1 | 506*
CC1Cc2ccccc2N1C(=S)NC(=O)C1(C)CC1(Cl)Cl (stereo not drawn) | -9
Cc1cccc(C(=O)NCC(=O)N2CC(=O)Nc3ccccc32)c1 | -4
C=CCSc1nc2ccccc2c2nc(-c3ccccc3)nn12 | 5
COc1ccc(NC(=S)NCCSc2ccc(Cl)cc2)c(OC)c1 | -9
